As usually defined, the inhibition is the drop in the measured response relative to a control, in per cent.

Common to all, as to type: functional
The test system of one assay is Mycosphaerella arachidis. The assay can be described thus: Antifungal activity against Mycosphaerella arachidis assessed as inhibition of mycelium growth at 50 mg/L at 26 degC measured after 72 hr. In short, it runs like this: (§1)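 Mycelium growth assay on agar. 1 mL test solution (50 mg/L) was poured into a 9 cm plate with 9 mL agar medium. Controls used sterile water in its place. A 4 mm plug from the margin of an actively growing colony was placed in the centre and incubated at 26 °C. Hyphal diameter was measured over 72 h, in triplicate. Inhibition % = (control diameter − treated diameter)/control diameter.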

The test system of the next assay is Cladosporium cucumerinum. The experiment in a line: Antifungal activity against Cladosporium cucumerinum assessed as inhibition of mycelium growth at 50 mg/L at 26 degC measured after 72 hr. An outline of the steps:
as §1

The next assay deals with Alternaria solani. The experiment in a line: Antifungal activity against Alternaria solani assessed as inhibition of mycelium growth at 50 mg/L at 26 degC measured after 72 hr. In short, it runs like this: as §1
Assay [1] deals with Digitaria sanguinalis. The experiment in a line: Herbicidal activity against hairy crabgrass Digitaria sanguinalis (hairy crabgrass) assessed as herbicidal damage at 1.5 kg/ha measured after postemergence treatment. The note with it: post-emergence. In short, it runs like this: (§2)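 Seeds were sown in 6 cm boxes of artificial mixed soil, covered with plastic film until emergence, and grown in a greenhouse. Sprays were applied right after sowing (preemergence) or after the first true leaf expanded (postemergence). Controls received the same amount of water/DMF/Tween 20. Above-ground fresh weight was taken 10 days after treatment, in triplicate, as % damage versus control.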

Assay [2] has as its system Digitaria sanguinalis. The experiment in a line: Herbicidal activity against hairy crabgrass Digitaria sanguinalis (hairy crabgrass) assessed as herbicidal damage at 1.5 kg/ha measured after preemergence treatment. The conditions noted are these: pre-emergence. An outline of the steps:
as §2

Assay [3] concerns Amaranthus retroflexus. The experiment in a line: Herbicidal activity against Amaranthus retroflexus assessed as herbicidal damage at 1.5 kg/ha measured after postemergence treatment. The conditions noted are these: post-emergence. In short, it runs like this: as §2
The test system of assay [4] is Medicago sativa. The experiment in a line: Herbicidal activity against Medicago sativa (alfalfa) assessed as herbicidal damage at 1.5 kg/ha measured after preemergence treatment. The note with it: pre-emergence. In short, it runs like this: as §2
For assay [5], the system named is Brassica napus. The assay can be described thus: Herbicidal activity against rape Brassica napus (oilseed rape) assessed as herbicidal damage at 1.5 kg/ha measured after preemergence treatment. The note with it: pre-emergence. An outline of the steps:
as §2

The subject of a further assay is Cucumis sativus. The assay can be described thus: Plant growth regulatory activity in Cucumis sativus (cucumber) seed assessed as number of root at 10 mg/L at 26 degC measured after 5 days. In short, it runs like this: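 Cucumber seeds were incubated at 26 °C in the dark for 72 h, then 10 cotyledons were excised and treated. Incubation continued at 26 °C in the dark for 5 days. Roots were counted, with water-only controls, in triplicate.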

In assay [6] the test system is Amaranthus retroflexus. The assay can be described thus: Herbicidal activity against Amaranthus retroflexus assessed as herbicidal damage at 1.5 kg/ha measured after preemergence treatment. The note with it: pre-emergence. In short, it runs like this:
as §2

A further assay concerns Fusarium graminearum. The experiment in a line: Antifungal activity against Fusarium graminearum assessed as inhibition of mycelium growth at 50 mg/L at 26 degC measured after 72 hr. An outline of the steps:
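Mycelium growth test on agar plates: 1 mL test solution (50 mg/L) mixed with 9 mL agar medium; sterile water in place of test solution for controls. 4 mm inocula cut from margins of actively growing colonies, placed at plate centre, incubated at 26 °C; mycelium diameter measured over 72 h. Inhibition % from mean hyphal diameter against control. Triplicate.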

The subject of assay [7] is Brassica napus. The experiment in a line: Herbicidal activity against rape Brassica napus (oilseed rape) assessed as herbicidal damage at 1.5 kg/ha measured after postemergence treatment. The conditions noted are these: post-emergence. An outline of the steps: as §2
Assay [8] has as its system Botryosphaeria berengeriana. The assay can be described thus: Antifungal activity against Botryosphaeria berengeriana assessed as inhibition of mycelium growth at 50 mg/L at 26 degC measured after 72 hr. In short, it runs like this: as §1
For assay [9], the system named is Medicago sativa. The experiment in a line: Herbicidal activity against Medicago sativa (alfalfa) assessed as herbicidal damage at 1.5 kg/ha measured after postemergence treatment. The conditions noted are these: post-emergence. In short, it runs like this:
as §2

The test system of a further assay is Tobacco mosaic virus. The experiment in a line: Antiviral activity against Tobacco mosaic virus (TMV) inoculated in fresh tobacco leaf at 100 mg/L by half-leaf method. In short, it runs like this:
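Half-leaf method on tobacco leaves at the 5-6 growth stage. Leaves were inoculated with TMV by juice-leaf rubbing at 5.88 × 10-2 µg/mL and cut along the main vein. One half was immersed in test solution and the other in double distilled water for 20 min, then cultured at 25 °C for 72 h, in triplicate. Inhibition = 100(CK − A)/CK, from average lesion counts.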

Regarding `CCOCCOC(=O)/C(C#N)=C(/C)NCC1CCOC1` (stereo unspecified), the inhibition at 50 µg/mL in the assay with Mycosphaerella arachidis is 12.5%; in the assay on Cladosporium cucumerinum it was 18.4%; in the assay with Alternaria solani it was 35.7%; in the assay with Fusarium graminearum, 0%; in assay [8] it was 27.3%. Moreover, the inhibition at 1500 g/ha with Digitaria sanguinalis [1] is 0%; in the assay on Digitaria sanguinalis [2], 31.4%; in the assay with Amaranthus retroflexus [3], 29.5%; with Medicago sativa [4], 7.5%; in the assay on Brassica napus [5] it was 0%; in the assay with Amaranthus retroflexus [6] it was 12.6%. Moreover, the inhibition at 1500 g/ha in the assay with Brassica napus [7] was 52.3%; with Medicago sativa [9] it was 5.4%. Further, the Activity in the assay with Cucumis sativus is -6.6%.

As to `CCC/C(NCc1ccoc1)=C(\C#N)C(=O)OCCOCC`, the inhibition at 50 µg/mL in the assay with Mycosphaerella arachidis came to 12.5%; in the assay with Cladosporium cucumerinum, 21.1%; in the assay with Alternaria solani it was 25%; with Fusarium graminearum it was 16.7%; in assay [8], 31.8%. Besides, the inhibition at 1500 g/ha was 0% with Digitaria sanguinalis [1]; 35.7% in the assay with Digitaria sanguinalis [2]; 14.3% in the assay with Amaranthus retroflexus [3]; 4.5% in the assay on Medicago sativa [4]; 0% with Brassica napus [5]; 0% in the assay on Amaranthus retroflexus [6]. The inhibition at 1500 g/ha in the assay with Brassica napus [7] was found to be 25.2%; in the assay with Medicago sativa [9], 31.1%. Further, the Activity is -6.6% with Cucumis sativus and 0% with Tobacco mosaic virus.

Turning to `CCOCCOC(=O)/C(C#N)=C(/C)NCc1ccoc1`, the inhibition at 50 µg/mL worked out at 44.6% with Mycosphaerella arachidis; 36.8% in the assay on Cladosporium cucumerinum; 0% with Alternaria solani; 33.3% in the assay on Fusarium graminearum; 13.6% in [8]. In addition, the inhibition at 1500 g/ha amounted to 0% with Digitaria sanguinalis [1]; 22.8% with Digitaria sanguinalis [2]; 37.1% in the assay with Amaranthus retroflexus [3]; 6.8% with Medicago sativa [4]; 0% with Brassica napus [5]; 21.1% in the assay with Amaranthus retroflexus [6]. Moreover, the inhibition at 1500 g/ha in the assay with Brassica napus [7] was 49.8%; in the assay with Medicago sativa [9], 20.4%. Further, in the assay on Cucumis sativus, the Activity is -18.6%.

Turning to `CCOCCOC(=O)/C(C#N)=C(/CC)NCc1ccoc1`, the inhibition at 50 µg/mL in the assay with Mycosphaerella arachidis was 35.7%; in the assay with Cladosporium cucumerinum, 26.3%; in the assay with Alternaria solani, 10.7%; in the assay with Fusarium graminearum it was 33.3%; in assay [8], 4.5%. Further, the inhibition at 1500 g/ha in the assay with Digitaria sanguinalis [1] came out at 0%; in the assay with Digitaria sanguinalis [2], 0%; in the assay with Amaranthus retroflexus [3] it was 23.3%; with Medicago sativa [4] it was 2.3%; in the assay with Brassica napus [5], 0%; in the assay with Amaranthus retroflexus [6], 11.6%. In addition, the results for the inhibition at 1500 g/ha in the assay with Brassica napus [7] and in the assay on Medicago sativa [9] were 33.8% and 0%, respectively. For the same compound, the Activity in the assay on Cucumis sativus is recorded as 23.4%.

On to `CCOCCOC(=O)/C(C#N)=C(/CC)NCc1ccco1`, for which the inhibition at 50 µg/mL in the assay on Mycosphaerella arachidis was 35.7%; in the assay on Cladosporium cucumerinum it was 21.1%; in the assay on Alternaria solani, 0%; in the assay with Fusarium graminearum, 20%; in [8], 27.3%. For the same compound, the inhibition at 1500 g/ha in the assay with Digitaria sanguinalis [1] stood at 27.3%; in the assay with Digitaria sanguinalis [2], 12.1%; in the assay with Amaranthus retroflexus [3], 22.6%; with Medicago sativa [4], 0%; in the assay on Brassica napus [5] it was 16.3%; in the assay on Amaranthus retroflexus [6], 9.5%. Besides, the inhibition at 1500 g/ha with Brassica napus [7] is 47.9%; with Medicago sativa [9], 35.9%. The results for the Activity with Cucumis sativus and in the assay with Tobacco mosaic virus were 11.4% and 13.3%, respectively.

As for `CCC/C(NCc1ccco1)=C(\C#N)C(=O)OCCOCC`, the inhibition at 50 µg/mL in the assay with Mycosphaerella arachidis was found to be 3.6%; in the assay with Cladosporium cucumerinum it was 13.2%; with Alternaria solani, 10.7%; in the assay on Fusarium graminearum it was 30%; in assay [8], 9.1%. In addition, the inhibition at 1500 g/ha in the assay on Digitaria sanguinalis [1] stood at 1%; with Digitaria sanguinalis [2], 22.8%; in the assay on Amaranthus retroflexus [3] it was 31.6%; in the assay on Medicago sativa [4] it was 0%; in the assay on Brassica napus [5], 30.7%; with Amaranthus retroflexus [6] it was 0%. The results for the inhibition at 1500 g/ha in the assay with Brassica napus [7] and in the assay on Medicago sativa [9] were 22.9% and 12.6%, respectively. In addition, the Activity with Cucumis sativus was determined as 14.4%.

For the compound `CCOCCOC(=O)/C(C#N)=C(/NCc1ccco1)SC`, the inhibition at 50 µg/mL was 16.1% with Mycosphaerella arachidis; 15.8% in the assay on Cladosporium cucumerinum; 25% in the assay with Alternaria solani; 36.7% in the assay on Fusarium graminearum; 22.7% in [8]. In addition, the inhibition at 1500 g/ha in the assay on Digitaria sanguinalis [1] was determined as 13.1%; in the assay on Digitaria sanguinalis [2], 37.8%; with Amaranthus retroflexus [3], 30.2%; in the assay on Medicago sativa [4], 0%; with Brassica napus [5] it was 20.7%; with Amaranthus retroflexus [6], 10.5%. Further, the inhibition at 1500 g/ha with Brassica napus [7] amounted to 22.9%; in the assay with Medicago sativa [9], 18.6%. In the assay with Cucumis sativus, the Activity worked out at 14.4%.

Consider `CCOCCOC(=O)/C(C#N)=C(/NCC1CCOC1)SC` (stereo unspecified), for which the inhibition at 50 µg/mL in the assay with Mycosphaerella arachidis worked out at 25%; with Cladosporium cucumerinum it was 21.1%; with Alternaria solani it was 21.4%; with Fusarium graminearum, 0%; in [8], 27.3%. Also, the inhibition at 1500 g/ha stood at 0% with Digitaria sanguinalis [1]; 5.7% in the assay with Digitaria sanguinalis [2]; 43.3% with Amaranthus retroflexus [3]; 0% in the assay on Medicago sativa [4]; 0% with Brassica napus [5]; 22.1% in the assay on Amaranthus retroflexus [6]. The values for the inhibition at 1500 g/ha in the assay on Brassica napus [7] and with Medicago sativa [9] were 50.5% and 4.2%, respectively. Also, the Activity in the assay with Cucumis sativus is given as -9.6%.

As for `CCOCCOC(=O)/C(C#N)=C(/NCC1CCCO1)SC` (stereo unspecified), the inhibition at 50 µg/mL in the assay on Mycosphaerella arachidis worked out at 17.9%; in the assay on Cladosporium cucumerinum it was 34.2%; in the assay with Alternaria solani it was 0%; in the assay with Fusarium graminearum, 40%; in assay [8] it was 4.5%. Moreover, the inhibition at 1500 g/ha in the assay with Digitaria sanguinalis [1] came to 0%; in the assay on Digitaria sanguinalis [2] it was 35.7%; in the assay with Amaranthus retroflexus [3], 37.8%; in the assay on Medicago sativa [4], 21.8%; in the assay with Brassica napus [5], 0%; with Amaranthus retroflexus [6] it was 9.5%. The inhibition at 1500 g/ha in the assay with Brassica napus [7] amounted to 47.5%; in the assay on Medicago sativa [9], 23.4%. In the assay on Cucumis sativus, the Activity is on record as -0.6%.

With `CCOCCOC(=O)/C(C#N)=C(/C)NCc1ccco1`, the inhibition at 50 µg/mL was 44.6% in the assay on Mycosphaerella arachidis; 21.1% in the assay with Cladosporium cucumerinum; 0% in the assay with Alternaria solani; 46.7% in the assay on Fusarium graminearum; 22.7% in assay [8]. Besides, the inhibition at 1500 g/ha in the assay on Digitaria sanguinalis [1] worked out at 17.2%; in the assay on Digitaria sanguinalis [2], 42.1%; in the assay on Amaranthus retroflexus [3], 32.3%; in the assay on Medicago sativa [4] it was 12%; with Brassica napus [5], 8.5%; in the assay on Amaranthus retroflexus [6], 3.2%. Moreover, the inhibition at 1500 g/ha stood at 20.1% in the assay with Brassica napus [7] and 5.4% in the assay on Medicago sativa [9]. In addition, the Activity with Cucumis sativus is -0.6%.

Take `CCOCCOC(=O)/C(C#N)=C(\NCc1ccoc1)C(C)C`: the inhibition at 50 µg/mL in the assay with Mycosphaerella arachidis came to 30.4%; in the assay with Cladosporium cucumerinum, 13.2%; in the assay with Alternaria solani, 25%; with Fusarium graminearum it was 0%; in assay [8], 22.7%. Further, the inhibition at 1500 g/ha in the assay on Digitaria sanguinalis [1] came out at 0%; with Digitaria sanguinalis [2] it was 33.6%; in the assay on Amaranthus retroflexus [3] it was 27.4%; in the assay on Medicago sativa [4], 10.5%; with Brassica napus [5], 0%; in the assay with Amaranthus retroflexus [6], 22.1%. Besides, the inhibition at 1500 g/ha with Brassica napus [7] is 51.9%; in the assay with Medicago sativa [9], 13.2%. Moreover, the Activity with Cucumis sativus is given as 11.4%.

For the origin of these results see ChEMBL document CHEMBL3046176, “Synthesis, crystal structure, and biological activities of 2-cyanoacrylates containing furan or tetrahydrofuran moieties” (2007).
